Experimental data published in ChEMBL document CHEMBL3877273, “Synthesis and evaluation of N-substituted 2-amino-4,5-diarylpyrimidines as selective adenosine A1 receptor antagonists” (Eur J Med Chem, 2017).

Experiments:
Adenosine receptor A2a [1] = target: T1, Adenosine receptor A2a (Homo sapiens, UniProt P29274); assay: Displacement of [3H]ZM241385 from recombinant human adenosine A2A receptor expressed in HEK293 cell membranes after 2 hrs by beta scintillation counting method
Summary of the method: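 Membranes from HEK293 cells stably expressing human A2A receptor were used in radioligand competition with [3H]ZM241385. Ki was reported as mean ± SEM, n = 3.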

Adenosine receptor A1 [2] = target: T2, Adenosine receptor A1 (Homo sapiens, UniProt P30542); assay: Displacement of [3H]DPCPX from recombinant human adenosine A1 receptor expressed in CHO cell membranes after 1 hr by beta scintillation counting method
T2 sequence (P30542 whole entry): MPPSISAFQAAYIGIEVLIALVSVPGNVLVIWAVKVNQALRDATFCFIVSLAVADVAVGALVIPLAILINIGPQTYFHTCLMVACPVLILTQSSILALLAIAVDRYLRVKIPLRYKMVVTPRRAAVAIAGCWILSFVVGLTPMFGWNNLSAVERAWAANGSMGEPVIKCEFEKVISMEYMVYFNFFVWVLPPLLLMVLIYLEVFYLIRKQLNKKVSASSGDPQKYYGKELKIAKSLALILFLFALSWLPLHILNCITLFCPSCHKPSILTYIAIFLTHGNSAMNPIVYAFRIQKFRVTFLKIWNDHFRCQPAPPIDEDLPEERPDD

Adenosine receptor A2a [3] = target: T1, Adenosine receptor A2a; assay: Displacement of [3H]ZM241385 from recombinant human adenosine A2A receptor expressed in HEK293 cell membranes at 1 uM after 2 hrs by beta scintillation counting method relative to control
Summary of the method: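 Single-concentration screen on membranes from HEK293 cells stably expressing human A2A receptor. Test ligand at 1 µM, measured against specific [3H]ZM241385 binding and given as % displacement. Two independent experiments (n = 2), each value reported.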

[4] = target: T3, Adenosine receptor A3 (Homo sapiens) (UniProt P0DMS8); assay: Displacement of [3H]PSB11 from recombinant human adenosine A3 receptor expressed in CHO cell membranes at 1 uM after 1 hr by […] method relative to control
T3 sequence (whole entry): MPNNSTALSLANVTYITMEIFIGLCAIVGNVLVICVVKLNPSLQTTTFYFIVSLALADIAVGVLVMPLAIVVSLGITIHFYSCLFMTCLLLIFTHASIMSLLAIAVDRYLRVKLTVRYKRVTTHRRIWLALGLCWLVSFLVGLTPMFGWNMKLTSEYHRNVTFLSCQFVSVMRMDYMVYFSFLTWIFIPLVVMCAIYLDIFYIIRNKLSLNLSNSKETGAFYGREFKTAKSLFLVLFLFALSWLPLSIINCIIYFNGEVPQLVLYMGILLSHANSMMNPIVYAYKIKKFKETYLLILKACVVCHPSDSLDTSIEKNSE

[5] = target: T4, Adenosine receptor A2b (Homo sapiens) (UniProt P29275); assay: Displacement of [3H]PSB603 from recombinant human adenosine A2B receptor expressed in CHO cell membranes at 1 uM after 1 hr by beta scintillation counting method relative to control
T4 sequence (whole entry): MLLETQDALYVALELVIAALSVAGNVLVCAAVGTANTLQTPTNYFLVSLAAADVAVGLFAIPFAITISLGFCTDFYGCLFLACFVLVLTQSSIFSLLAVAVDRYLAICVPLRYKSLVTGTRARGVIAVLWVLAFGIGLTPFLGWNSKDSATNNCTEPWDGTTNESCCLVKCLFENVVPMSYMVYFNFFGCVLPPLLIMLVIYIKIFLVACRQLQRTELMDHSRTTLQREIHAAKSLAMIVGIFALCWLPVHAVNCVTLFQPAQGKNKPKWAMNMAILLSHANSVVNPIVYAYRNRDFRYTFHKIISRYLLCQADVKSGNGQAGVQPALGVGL

Adenosine receptor A1 [6] = target: T2, Adenosine receptor A1; assay: Inverse agonist activity at recombinant human adenosine A1 receptor expressed in CHO cell membranes assessed as […] of [35S]GTPgammaS binding preincubated for 30 mins followed by [35S]GTPgammaS addition measured after 90 mins by beta scintillation counting method; format: functional
Adenosine receptor A2b = target: T5, Adenosine receptor A2b (Homo sapiens, UniProt P29275); assay: Displacement of [3H]PSB603 from recombinant human adenosine A2B receptor expressed in CHO cell membranes after 1 hr by beta scintillation counting method
T5 sequence (P29275 whole entry): T4 sequence (whole entry)

T1 sequence (P29274 whole entry): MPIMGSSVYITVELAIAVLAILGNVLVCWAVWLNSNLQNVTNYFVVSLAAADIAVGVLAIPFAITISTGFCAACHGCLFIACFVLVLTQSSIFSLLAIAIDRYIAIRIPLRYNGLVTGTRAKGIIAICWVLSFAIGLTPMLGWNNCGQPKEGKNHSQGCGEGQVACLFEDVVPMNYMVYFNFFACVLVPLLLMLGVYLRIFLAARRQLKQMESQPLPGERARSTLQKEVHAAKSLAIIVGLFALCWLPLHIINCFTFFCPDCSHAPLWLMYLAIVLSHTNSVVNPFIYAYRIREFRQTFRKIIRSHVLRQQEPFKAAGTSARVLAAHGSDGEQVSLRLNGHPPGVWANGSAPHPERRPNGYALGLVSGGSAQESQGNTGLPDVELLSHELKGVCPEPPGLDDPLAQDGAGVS

Structure (SMILES)	Ki (Adenosine receptor A2a [1]) [nM]	Ki (Adenosine receptor A1 [2]) [nM]	other results
OCCCNc1ncc(-c2cccc(Cl)c2)c(-c2ccccc2)n1		59	inhibition (Adenosine receptor A2a [3]): 9.5%
Nc1ncc(-c2ccc(Cl)c(Cl)c2)c(-c2ccccc2)n1		38	inhibition (Adenosine receptor A2a [3]): 41%
COc1ccc(-c2cnc(N)nc2-c2ccccc2)cc1Cl	251	30 to 95	
OCCCCNc1ncc(-c2cccc(Cl)c2)c(-c2ccccc2)n1		130	inhibition (Adenosine receptor A2a [3]): 13%
Nc1ncc(-c2ccc(F)cc2)c(-c2ccccc2)n1		160	
Nc1ncc(-c2cccc(Cl)c2)c(-c2ccccc2)n1	120	55	
O[C@H]1CC[C@H](Nc2ncc(-c3cccc(Cl)c3)c(-c3ccccc3)n2)CC1		30	inhibition [4]: 3%; inhibition (Adenosine receptor A2a [3]): 1.4%; inhibition [5]: 27%; EC50 (Adenosine receptor A1 [6]): 278 nM
COc1cccc(-c2cnc(N)nc2-c2ccccc2)c1	154	54	
Nc1ncc(-c2cccc(O)c2)c(-c2ccccc2)n1		144	
OCCNc1ncc(-c2cccc(Cl)c2)c(-c2ccccc2)n1		180	
Oc1ccc(-c2cnc(N[C@H]3CC[C@H](O)CC3)nc2-c2ccccc2)cc1Cl	7.2		
CCCC(=O)Nc1ncc(-c2cccc(Cl)c2)c(-c2ccccc2)n1		106	
Cc1cccc(-c2cnc(N)nc2-c2ccccc2)c1		205	
O[C@H]1CC[C@H](Nc2ncc(-c3ccc4ccccc4c3)c(-c3ccccc3)n2)CC1			inhibition [4]: 9%; inhibition [5]: 48%; IC50 (Adenosine receptor A2b): 1000 nM; EC50 (Adenosine receptor A1 [6]): 166 nM
COc1ccc(-c2cnc(N)nc2-c2ccccc2)cc1OC		104	
Clc1cccc(-c2cnc(NC3CCCC3)nc2-c2ccccc2)c1		94	inhibition (Adenosine receptor A2a [3]): 23%

Further lines, with some results ahead:

Ki (Adenosine receptor A2a [1]) [nM]	Ki (Adenosine receptor A1 [2]) [nM]	Structure (SMILES)	other results
36	1.76	Nc1ncc(-c2ccnc(C3CC3)c2)c(-c2ccccc2)n1	
1.3	1.4	Nc1ncc(-c2ccc(O)cc2)c(-c2ccccc2)n1	
65	1.06	O[C@H]1CC[C@H](Nc2ncc(-c3ccnc(C4CC4)c3)c(-c3ccccc3)n2)CC1	
4.7	12	Nc1ncc(-c2ccc(O)c(O)c2)c(-c2ccccc2)n1	
1.3	0.46	Nc1ncc(-c2ccc(O)c(Cl)c2)c(-c2ccccc2)n1	
129	18	Nc1ncc(-c2ccc3ccccc3c2)c(-c2ccccc2)n1	
98	14	Nc1ncc(-c2cccc(C(F)(F)F)c2)c(-c2ccccc2)n1	
108	17	Nc1ncc(-c2ccncc2)c(-c2ccccc2)n1	
